Here are results for six compounds from ChEMBL document CHEMBL1944570, “Discovery of 4''-ether linked azithromycin-quinolone hybrid series: influence of the central linker on the antibacterial activity” (ACS Med Chem Lett, 2011).

Values after ≈ are worked out from the molar mass of the structure shown.

Common to all, as to format: functional
For assay [1], the system named is Streptococcus pyogenes. As to the kind of experiment: Antibacterial activity against erythromycin-susceptible Streptococcus pyogenes by agar microdilution method. The essentials: (§1)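 MIC by agar microdilution following NCCLS standards; strains drawn from the PLIVA Research Institute culture collection. MIC reported in μg/mL.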
Assay [2] deals with Staphylococcus aureus. Description: Antibacterial activity against ciprofloxacin-resistant Staphylococcus aureus by agar microdilution method. The essentials: as §1
Assay [3] concerns Streptococcus pyogenes. As to the kind of experiment: Antibacterial activity against constitutive MLS resistant Streptococcus pyogenes by agar microdilution method. The essentials:
as §1

Another assay concerns Haemophilus influenzae. As to the kind of experiment: Antibacterial activity against Haemophilus influenzae B0529 by agar microdilution method. The essentials: (§2)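 Agar microdilution MIC per NCCLS standards against strains from the Pliva Research Institute culture collection; values in µg/mL. Panel included erythromycin-susceptible strains and strains with inducible or constitutive MLS resistance.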

For assay [4], the system named is Streptococcus pyogenes. Description: Antibacterial activity against efflux mediated macrolide resistant Streptococcus pyogenes by agar microdilution method. In a few lines: as §1
For assay [5], the system named is Streptococcus pneumoniae. As to the kind of experiment: Antibacterial activity against erythromycin-susceptible Streptococcus pneumoniae by agar microdilution method. The essentials: as §1
Assay [6] deals with Staphylococcus aureus. As to the kind of experiment: Antibacterial activity against Staphylococcus aureus with inducible resistance to MLS by agar microdilution method. The essentials: as §1
The test system of assay [7] is Streptococcus pneumoniae. Description: Antibacterial activity against constitutive MLS resistant Streptococcus pneumoniae by agar microdilution method. The essentials: as §1
Assay [8] relates to Staphylococcus aureus. As to the kind of experiment: Antibacterial activity against constitutive MLS resistant Staphylococcus aureus by agar microdilution method. In a few lines: as §1
The subject of a further assay is Moraxella catarrhalis. As to the kind of experiment: Antibacterial activity against Moraxella catarrhalis by agar microdilution method. The essentials:
as §2

Assay [9] concerns Staphylococcus aureus. As to the kind of experiment: Antibacterial activity against erythromycin-susceptible Staphylococcus aureus by agar microdilution method. In a few lines:
as §2

The subject of assay [10] is Staphylococcus aureus. As to the kind of experiment: Antibacterial activity against efflux mediated macrolide resistant Staphylococcus aureus by agar microdilution method. In a few lines:
as §1

The subject of assay [11] is Streptococcus pneumoniae. As to the kind of experiment: Antibacterial activity against efflux mediated macrolide resistant Streptococcus pneumoniae by agar microdilution method. In a few lines:
as §1

Assay [12] relates to Streptococcus pyogenes. As to the kind of experiment: Antibacterial activity against Streptococcus pyogenes with inducible resistance to MLS by agar microdilution method. The essentials:
as §1

For the compound `CC[C@H]1OC(=O)[C@H](C)[C@@H](O[C@H]2C[C@@](C)(OC)[C@@H](OCCNCCNc3cc4c(cc3F)c(=O)c(C(=O)O)cn4C3CC3)[C@H](C)O2)[C@H](C)[C@@H](O[C@@H]2O[C@H](C)C[C@H](N(C)C)[C@H]2O)[C@](C)(O)C[C@@H](C)CN(C)[C@H](C)[C@@H](O)[C@]1(C)O`, the MIC is at most 0.125 µg/mL against Streptococcus pyogenes [1]; at least 64 µg/mL against Staphylococcus aureus [2]; 1 µg/mL (≈ 0.926 µM) in the assay on Streptococcus pyogenes [3]; 4 µg/mL (≈ 3.7 µM) against Haemophilus influenzae; 1 µg/mL (≈ 0.926 µM) in the assay with Streptococcus pyogenes [4]; at most 0.125 µg/mL with Streptococcus pneumoniae [5]. The MIC against Staphylococcus aureus [6] turned out to be 64 µg/mL (≈ 59.2 µM); in the assay on Streptococcus pneumoniae [7] it was 32 µg/mL (≈ 29.6 µM); against Staphylococcus aureus [8], 64 µg/mL (≈ 59.2 µM); against Moraxella catarrhalis it was 1 µg/mL (≈ 0.926 µM); in the assay on Staphylococcus aureus [9], 2 µg/mL (≈ 1.85 µM); with Staphylococcus aureus [10], 2 µg/mL (≈ 1.85 µM).
Consider `CC[C@H]1OC(=O)[C@H](C)[C@@H](O[C@H]2C[C@@](C)(OC)[C@@H](OCCCC(=O)NCCOCCNc3cc4c(=O)c(C(=O)O)cn(C5CC5)c4cc3Cl)[C@H](C)O2)[C@H](C)[C@@H](O[C@@H]2O[C@H](C)C[C@H](N(C)C)[C@H]2O)[C@](C)(O)C[C@@H](C)CN(C)[C@H](C)[C@@H](O)[C@]1(C)O`, for which the MIC in the assay with Streptococcus pyogenes [1] is at most 0.125 µg/mL; with Staphylococcus aureus [2], at least 64 µg/mL; in the assay with Streptococcus pyogenes [3] it was 2 µg/mL (≈ 1.69 µM); in the assay with Haemophilus influenzae it was 4 µg/mL (≈ 3.38 µM); against Streptococcus pyogenes [4] it was 1 µg/mL (≈ 0.845 µM); in the assay with Streptococcus pneumoniae [5], at most 0.125 µg/mL. Further, the MIC with Staphylococcus aureus [6] was determined as 64 µg/mL (≈ 54.1 µM); in the assay with Streptococcus pneumoniae [7], 4 µg/mL (≈ 3.38 µM); with Staphylococcus aureus [8] it was 64 µg/mL (≈ 54.1 µM); against Moraxella catarrhalis it was 4 µg/mL (≈ 3.38 µM); in the assay on Streptococcus pneumoniae [11], 0.25 µg/mL (≈ 0.211 µM); with Staphylococcus aureus [9], 2 µg/mL (≈ 1.69 µM). Besides, in the assay on Staphylococcus aureus [10], the MIC is 8 µg/mL (≈ 6.76 µM).
In the case of `CCOC(=O)c1cn(CC)c2ccc(N3CCN(CCO[C@H]4[C@H](C)O[C@@H](O[C@H]5[C@H](C)[C@@H](O[C@@H]6O[C@H](C)C[C@H](N(C)C)[C@H]6O)[C@](C)(O)C[C@@H](C)CN(C)[C@H](C)[C@H]6OC(=O)O[C@]6(C)[C@@H](CC)OC(=O)[C@@H]5C)C[C@@]4(C)OC)CC3)cc2c1=O`, the MIC against Streptococcus pyogenes [1] was at most 0.125 µg/mL; against Staphylococcus aureus [2], at least 64 µg/mL; in the assay with Streptococcus pyogenes [3], 64 µg/mL (≈ 56.6 µM); against Haemophilus influenzae, 1 µg/mL (≈ 0.885 µM); in the assay with Streptococcus pyogenes [4], 16 µg/mL (≈ 14.2 µM); in the assay on Streptococcus pneumoniae [5], at most 0.125 µg/mL. The MIC with Staphylococcus aureus [6] is 64 µg/mL (≈ 56.6 µM); against Streptococcus pneumoniae [7] it was 64 µg/mL (≈ 56.6 µM); with Staphylococcus aureus [8], above 64 µg/mL; in the assay on Moraxella catarrhalis it was 0.25 µg/mL (≈ 0.221 µM); against Streptococcus pyogenes [12] it was 1 µg/mL (≈ 0.885 µM); in the assay with Staphylococcus aureus [9] it was 0.5 µg/mL (≈ 0.442 µM). For the same compound, the MIC against Staphylococcus aureus [10] came out at 8 µg/mL (≈ 7.08 µM).
Regarding `CC[C@H]1OC(=O)[C@H](C)[C@@H](O[C@H]2C[C@@](C)(OC)[C@@H](OCCN3CCN(c4ccc5c(c4)c(=O)c(C(=O)O)cn5CC)CC3)[C@H](C)O2)[C@H](C)[C@@H](O[C@@H]2O[C@H](C)C[C@H](N(C)C)[C@H]2O)[C@](C)(O)C[C@@H](C)CN(C)[C@H](C)[C@H]2OC(=O)O[C@@]21C`, the MIC is 0.25 µg/mL (≈ 0.227 µM) against Streptococcus pyogenes [1]; at least 64 µg/mL with Staphylococcus aureus [2]; 32 µg/mL (≈ 29 µM) against Streptococcus pyogenes [3]; 2 µg/mL (≈ 1.81 µM) against Haemophilus influenzae; 4 µg/mL (≈ 3.63 µM) in the assay on Streptococcus pyogenes [4]; at most 0.125 µg/mL against Streptococcus pneumoniae [5]. Moreover, the MIC against Staphylococcus aureus [6] amounted to 16 µg/mL (≈ 14.5 µM); with Streptococcus pneumoniae [7], 32 µg/mL (≈ 29 µM); in the assay with Staphylococcus aureus [8], 32 µg/mL (≈ 29 µM); with Moraxella catarrhalis, 4 µg/mL (≈ 3.63 µM); against Streptococcus pyogenes [12] it was 4 µg/mL (≈ 3.63 µM); against Staphylococcus aureus [9] it was 1 µg/mL (≈ 0.907 µM). Besides, in the assay on Staphylococcus aureus [10], the MIC stood at 2 µg/mL (≈ 1.81 µM).
On to `CC[C@H]1OC(=O)[C@H](C)[C@@H](O[C@H]2C[C@@](C)(OC)[C@@H](OCCNCCOCCNc3cc4c(cc3F)c(=O)c(C(=O)O)cn4C3CC3)[C@H](C)O2)[C@H](C)[C@@H](O[C@@H]2O[C@H](C)C[C@H](N(C)C)[C@H]2O)[C@](C)(O)C[C@@H](C)CN(C)[C@H](C)[C@@H](O)[C@]1(C)O`, for which the MIC in the assay on Streptococcus pyogenes [1] is at most 0.125 µg/mL; with Staphylococcus aureus [2], at least 64 µg/mL; in the assay with Streptococcus pyogenes [3] it was 2 µg/mL (≈ 1.78 µM); in the assay with Haemophilus influenzae, 8 µg/mL (≈ 7.11 µM); against Streptococcus pyogenes [4] it was 1 µg/mL (≈ 0.889 µM); in the assay with Streptococcus pneumoniae [5], at most 0.125 µg/mL. For the same compound, the MIC was 64 µg/mL (≈ 56.9 µM) against Staphylococcus aureus [6]; 2 µg/mL (≈ 1.78 µM) in the assay on Streptococcus pneumoniae [7]; above 64 µg/mL in the assay on Staphylococcus aureus [8]; 8 µg/mL (≈ 7.11 µM) against Moraxella catarrhalis; 8 µg/mL (≈ 7.11 µM) in the assay with Staphylococcus aureus [9]; 8 µg/mL (≈ 7.11 µM) against Staphylococcus aureus [10].
With `CC[C@H]1OC(=O)[C@H](C)[C@@H](O[C@H]2C[C@@](C)(OC)[C@@H](OCCNCCOCCNc3cc4c(cc3F)c(=O)c(C(=O)O)cn4C3CC3)[C@H](C)O2)[C@H](C)[C@@H](O[C@@H]2O[C@H](C)C[C@H](N(C)C)[C@H]2O)[C@](C)(O)C[C@@H](C)CN(C)[C@H](C)[C@H]2OC(=O)O[C@@]21C`, the MIC was at most 0.125 µg/mL with Streptococcus pyogenes [1]; at least 64 µg/mL in the assay with Staphylococcus aureus [2]; 32 µg/mL (≈ 27.8 µM) in the assay with Streptococcus pyogenes [3]; 4 µg/mL (≈ 3.48 µM) against Haemophilus influenzae; 4 µg/mL (≈ 3.48 µM) in the assay with Streptococcus pyogenes [4]; at most 0.125 µg/mL in the assay on Streptococcus pneumoniae [5]. Besides, the MIC is 64 µg/mL (≈ 55.6 µM) with Staphylococcus aureus [6]; 16 µg/mL (≈ 13.9 µM) against Streptococcus pneumoniae [7]; above 64 µg/mL with Staphylococcus aureus [8]; 0.5 µg/mL (≈ 0.435 µM) in the assay on Moraxella catarrhalis; 1 µg/mL (≈ 0.869 µM) with Streptococcus pyogenes [12]; 8 µg/mL (≈ 6.95 µM) against Staphylococcus aureus [9]. In the assay on Staphylococcus aureus [10], this compound registered an MIC of 64 µg/mL (≈ 55.6 µM).
